This is an account of results in ChEMBL document CHEMBL3576814, “N (1)-Fluoroalkyltryptophan Analogues: Synthesis and in vitro Study as Potential Substrates for Indoleamine 2,3-Dioxygenase” (ACS Med Chem Lett, 2015).

Data set [1] is described as follows: Retention time of the compound by HPLC analysis. It is filed as physicochemical. A digest of the protocol: (§1)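 rhIDO incubation mixtures analysed by HPLC or UPLC, eluting with CH3CN/10 mM ammonium acetate 10/90 or 5/95 (v/v) at 0.7 mL/min. UV detection uses 221 and 284 nm for substrates and 321 or 360 nm for products. Product peaks are collected for mass spectrometry.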

Data set [2] has as its target Indoleamine 2,3-dioxygenase 1 (Homo sapiens) (UniProt P14902). The data set is described as follows: Activity of recombinant human IDO assessed as retention time treated with 1-FETrp by HPLC analysis. The procedure, abridged: as §1
For data set [3] the target is unchanged. As to the kind of experiment: Activity of recombinant human IDO assessed as retention time treated with L-Trp by HPLC analysis. The procedure, abridged:
as §1

Data set [4] has the same target. As to the kind of experiment: Activity of recombinant human IDO assessed as retention time treated with 1-Me-L-Trp by HPLC analysis. The procedure, abridged:
as §1

Data set [5] has as its target Tryptophan 2,3-dioxygenase (Homo sapiens) (UniProt P48775). The data set is described as follows: Activity of 1 uM recombinant human TDO assessed as substrate consumption at 100 uM at 37 degC at pH 7.5 after 1 hr by HPLC with fluorescence detection method. A digest of the protocol:
(§2)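 Recombinant human TDO (1 or 10 μM enzyme) incubated with substrate at 100 μM, 37 °C, pH 7.5, for 1 h. Perchloric acid is then added and the mixture analysed by HPLC with fluorescence detection. Read-out is percentage of substrate consumed.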

Data set [6] has the same target. The data set is described as follows: Activity of 10 uM recombinant human TDO assessed as substrate consumption at 100 uM at 37 degC at pH 7.5 after 1 hr by HPLC with fluorescence detection method. The procedure, abridged: as §2
The target of data set [7] is Indoleamine 2,3-dioxygenase 1 (Homo sapiens) (UniProt P14902). As to the kind of experiment: Activity of recombinant human IDO assessed as retention time treated with 5-HO-L-Trp by HPLC analysis. A digest of the protocol:
as §1

Chain of Tryptophan 2,3-dioxygenase (Homo sapiens) (P48775 whole entry, looked up): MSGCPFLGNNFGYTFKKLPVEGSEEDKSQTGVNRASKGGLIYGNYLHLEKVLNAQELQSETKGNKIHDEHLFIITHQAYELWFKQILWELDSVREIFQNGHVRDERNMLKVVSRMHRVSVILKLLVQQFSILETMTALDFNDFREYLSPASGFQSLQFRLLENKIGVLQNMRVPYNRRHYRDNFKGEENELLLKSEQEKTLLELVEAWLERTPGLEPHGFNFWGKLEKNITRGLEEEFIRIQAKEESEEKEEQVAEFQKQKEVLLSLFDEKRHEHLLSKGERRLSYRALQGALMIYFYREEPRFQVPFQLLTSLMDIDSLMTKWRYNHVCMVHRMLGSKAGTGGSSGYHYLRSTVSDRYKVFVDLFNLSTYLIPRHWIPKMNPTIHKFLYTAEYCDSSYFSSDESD
Chain of Indoleamine 2,3-dioxygenase 1 (Homo sapiens) (P14902 whole entry, looked up): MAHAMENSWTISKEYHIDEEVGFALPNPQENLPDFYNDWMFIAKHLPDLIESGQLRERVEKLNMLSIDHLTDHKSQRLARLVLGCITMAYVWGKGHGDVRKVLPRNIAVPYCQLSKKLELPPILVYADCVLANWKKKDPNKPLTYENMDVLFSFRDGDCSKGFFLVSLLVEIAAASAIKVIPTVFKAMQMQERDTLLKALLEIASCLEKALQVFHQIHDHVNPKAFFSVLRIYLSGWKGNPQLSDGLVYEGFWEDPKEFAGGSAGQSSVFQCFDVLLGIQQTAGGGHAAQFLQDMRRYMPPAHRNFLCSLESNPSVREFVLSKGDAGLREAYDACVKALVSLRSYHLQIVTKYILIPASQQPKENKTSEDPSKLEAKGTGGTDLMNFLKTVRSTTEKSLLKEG

Take `CC(N)Cc1c[nH]c2ccccc12` (stereo not given): the Retention_time in data set [1] is listed as 11.1 min.

For the compound `NC(CC(=O)c1ccccc1NCCF)C(=O)O` (stereo not given), in data set [2], the Retention time is 7.9 min.

With `CC(N)(Cc1c[nH]c2ccccc12)C(=O)O` (stereo not given), the Retention_time in data set [1] turned out to be 7 min.

As to `NC(CC(=O)c1ccccc1N(C=O)CCF)C(=O)O` (stereo not given), the Retention time in data set [2] came to 5 min.

For the compound `N[C@@H](CC(=O)c1ccccc1NC=O)C(=O)O`, the Retention time in data set [3] was found to be 4.3 min.

`CC(C)(C)OC(=O)N[C@@H](Cc1c[nH]c2ccccc12)C(=O)O`: the Retention_time in data set [1] is given as 5.9 min.

Regarding `CNc1ccccc1C(=O)C[C@H](N)C(=O)O`, the Retention time in data set [4] came to 7.4 min.

`Cn1cc(C[C@H](N)C(=O)O)c2ccccc21` [(L)-1-METHYLTRYPTOPHAN] came in with a Retention_time in data set [1] of 9.4 min. The Activity worked out at 0% in data set [5] and 3% in data set [6].

Turning to `N[C@@H](Cc1c[nH]c2ccccc12)C(=O)O` [TRYPTOPHAN], the Retention_time in data set [1] is reported as 5.4 min. Besides, the Activity was determined as 67% in data set [5] and 100% in data set [6].

For the compound `NC(Cc1cn(CCF)c2ccccc12)C(=O)O` (racemic), in data set [1], the Retention_time amounted to 9.2 min. The values for the Activity in data set [5] and in data set [6] were 0% and 2%, respectively.

For the compound `N[C@@H](Cc1c[nH]c2ccc(O)cc12)C(=O)O` [OXITRIPTAN], the Retention_time in data set [1] came to 5.1 min. Moreover, the Activity in data set [5] was determined as 0%; in data set [6], 14%.

With `CN(C=O)c1ccccc1C(=O)C[C@H](N)C(=O)O`, the Retention time in data set [4] is 4.5 min.

Consider `Nc1ccc(O)cc1C(=O)C[C@H](N)C(=O)O`, for which the Retention time in data set [7] was found to be 3.9 min.

In the case of `CC(=O)N[C@@H](Cc1c[nH]c2ccccc12)C(=O)O` [ACETYLTRYPTOPHAN], the Retention_time in data set [1] was found to be 7 min.

In data set [1], `N[C@@H](Cc1cn(Cc2cn(CCF)nn2)c2ccccc12)C(=O)O` gave a Retention_time of 16.4 min.

In data set [1], `NCCc1c[nH]c2ccccc12` [TRYPTAMINE] gave a Retention_time of 9 min.

With `Nc1ccccc1C(=O)C[C@H](N)C(=O)O`, the Retention time in data set [3] is 4.5 min.
